Measured values of several laboratories.
Lines come from different studies, so protocols differ.

COC(=O)N[C@H](C(=O)N1CCC[C@H]1c1ncc(-c2ccc(-c3ccc(-c4cnc([C@@H]5CCCN5C(=O)[C@@H](NC(=O)OC)C(C)C)[nH]4)cc3)cc2)[nH]1)C(C)C
EC50 (Hepatitis C virus; viral replication, inhibitor; Huh-7, GETYPE2A; replicon): 0.02 nM

CCOC(=O)N[C@@H](C(=O)N1CCC[C@@H]1C(=O)Nc1ccc(C#CC#Cc2ccc(NC(=O)[C@H]3CCCN3C(=O)[C@H](NC(=O)OCC)C(C)C)cc2)cc1)C(C)C
EC50 (Hepatitis C virus; viral replication, inhibitor, luciferase; Huh-5-2, GETYPE1B; 72 h, replicon): > 10000 nM

C=C1CC[C@@H]2[C@](C)(CO)[C@H](O)CC[C@@]2(C)[C@@H]1C/C=C1/C(=O)OC[C@H]1O
inhibition (unidentified human coronavirus; cytopathic effect; MRC5; 25 µM, 72 h): 58.4%

C[C@@]1(O)[C@H](O)[C@@H](CO)O[C@H]1n1ccc(N)nc1=O
EC90 (Hepatitis C virus; viral replication, inhibitor; Huh-7; replicon): 5.8 µM

CCCCCCC/C=C/C(=O)N1C(=O)/C(=C(\O)c2ccccc2)C(=O)C1CC(C)C (stereo not shown)
MIC (Proteus mirabilis; microbial growth; ATCC25933): > 200 µg/mL

CC1(C)OC[C@@]2(C)[C@H]3CC[C@@H]4CN(Cc5ccco5)[C@@H](C5=CCOC5=O)C[C@H]4[C@]3(C)CC[C@H]2O1
inhibition (unidentified human coronavirus; cytopathic effect; MRC5; 25 µM, 72 h): 17.5%

CCOC(=O)N[C@H](CC(C)C)C(=O)N1CCC[C@H]1C(=O)Nc1cccc(C#CC#Cc2cccc(NC(=O)[C@@H]3CCCN3C(=O)[C@@H](CC(C)C)NC(=O)OCC)c2)c1
EC50 (Hepatitis C virus; viral replication, inhibitor, luciferase; GETYPE3A; replicon): > 10000 nM

CCCCCCC/C=C/C(=O)N1C(=O)/C(=C(/C)O)C(=O)C1Cc1ccc(OC(C)(C)C)cc1 (stereo not shown)
MIC (Proteus mirabilis; microbial growth; ATCC25933): > 200 µg/mL

COC(=O)N[C@H](C(=O)N1CCC[C@H]1C(=O)Nc1cccc(C#CC#Cc2cccc(NC(=O)[C@@H]3CCCN3C(=O)[C@@H](NC(=O)OC)C(C)C)c2)c1)C(C)C
EC50 (Hepatitis C virus; viral replication, inhibitor, luciferase; GETYPE4A; replicon): 6.11 nM

C[C@@]12COCO[C@@H]1CC[C@]1(C)[C@@H]2CC[C@@H]2CN(Cc3ccc(F)cc3)[C@@H](C3=CCOC3=O)C[C@H]21
inhibition (unidentified human coronavirus; cytopathic effect; MRC5; 25 µM, 72 h): 32%

COc1nc(Cl)nc2c1ncn2[C@@H]1O[C@H](CO)[C@@H](F)[C@@H]1F
EC90 (Hepatitis C virus; viral replication, inhibitor; Huh-7; replicon): > 10 µM

CC(=O)OC[C@@]1(C)[C@H]2CC[C@@H]3CN(Cc4ccc(Br)cc4)[C@@H](C4=CCOC4=O)C[C@H]3[C@]2(C)CC[C@H]1OC(C)=O
inhibition (unidentified human coronavirus; cytopathic effect; MRC5; 25 µM, 72 h): 107%

CCOC(=O)c1c(N)csc1-c1cn(-c2ccccc2)nc1-c1ccccc1
inhibition zone (Acinetobacter baumannii; microbial growth, well diffusion; 100000 µg/mL): 20 mm
